# Test results reported in ChEMBL document CHEMBL4024777, “Discovery of LY3104607: A Potent and Selective G Protein-Coupled Receptor 40 (GPR40) Agonist with Optimized Pharmacokinetic Properties to Support Once Daily Oral Treatment in Patients with Type 2 Diabetes Mellitus” (J Med Chem, 2018).
# Calls of active or inactive are those of the source. No cut-off for these calls is given here.
# How the values were obtained:
# [1] = target: Free fatty acid receptor 1 (Homo sapiens, UniProt O14842); assay: Agonist activity at human GPR40 receptor expressed in HEK293 cells assessed as increase in intracellular calcium flux after 2.5 hrs measured over 3 mins by calcium 4 dye-based FLIPR assay; format: functional, cell-based
# Sequence of Free fatty acid receptor 1 (O14842 whole entry): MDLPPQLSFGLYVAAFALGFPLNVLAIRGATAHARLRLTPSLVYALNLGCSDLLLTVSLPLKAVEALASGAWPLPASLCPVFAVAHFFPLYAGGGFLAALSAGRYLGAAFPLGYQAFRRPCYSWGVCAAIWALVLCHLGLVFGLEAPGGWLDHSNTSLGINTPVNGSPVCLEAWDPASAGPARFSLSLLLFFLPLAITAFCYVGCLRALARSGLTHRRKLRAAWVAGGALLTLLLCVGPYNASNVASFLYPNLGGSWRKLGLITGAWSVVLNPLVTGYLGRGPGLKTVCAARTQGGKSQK
# Outline: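 Calcium flux was read by FLIPR in cells carrying recombinant human GPR40. Percent stimulation is relative to the response to 100 µM linoleic acid. EC50 is reported with SEM and n.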
# 3T3-L1 = assay: Induction of adipogenesis in mouse 3T3L1 cells; format: functional, cell-based
# Outline: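 Adipogenesis was assessed in 3T3-L1 cells.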
# [2] = target: T1, Peroxisome proliferator-activated receptor alpha (Homo sapiens) (UniProt Q07869); assay: Displacement of [3H]-agonist from human PPARalpha expressed in baculovirus infecetd Sf9 cells system up to 30 uM after 10 hrs in presence of DR2 by scintillation proximity assay
# T1 sequence (whole entry): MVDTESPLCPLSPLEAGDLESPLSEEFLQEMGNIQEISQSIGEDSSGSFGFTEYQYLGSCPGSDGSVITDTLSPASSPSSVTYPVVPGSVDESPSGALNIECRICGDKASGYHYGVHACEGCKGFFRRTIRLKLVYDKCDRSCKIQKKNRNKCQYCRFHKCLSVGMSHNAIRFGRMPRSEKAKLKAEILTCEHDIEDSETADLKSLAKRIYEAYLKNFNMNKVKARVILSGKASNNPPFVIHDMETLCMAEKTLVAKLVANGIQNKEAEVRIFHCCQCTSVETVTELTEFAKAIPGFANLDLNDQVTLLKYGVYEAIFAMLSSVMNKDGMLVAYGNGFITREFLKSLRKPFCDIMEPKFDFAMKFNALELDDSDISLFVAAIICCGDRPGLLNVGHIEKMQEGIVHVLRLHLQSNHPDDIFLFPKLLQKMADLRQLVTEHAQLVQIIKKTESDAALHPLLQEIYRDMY
# Outline: (§1)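 PPAR alpha, delta and gamma binding and functional activity were each tested at concentrations up to 30 µM.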
# [3] = AUC (0 to 24 hrs) in Sprague-Dawley rat at 500 mg/kg, po; format: ADME, organism-based; design: dose 500 mg/kg, time < 24 hr, route oral; conditions: in vivo
# [4] = Initial plasma concentration in Sprague-Dawley rat at 1 mg/kg, iv; format: ADME, organism-based
# [5] = Cmax in Sprague-Dawley rat at 10 mg/kg, po; format: ADME, organism-based; design: dose 10 mg/kg, route oral; conditions: in vivo
# [6] = Cmax in Sprague-Dawley rat at 500 mg/kg, po; format: ADME, organism-based; design: dose 500 mg/kg, route oral; conditions: in vivo
# [7] = Tmax in Sprague-Dawley rat at 500 mg/kg, po; format: ADME, organism-based; conditions: in vivo
# [8] = Volume of distribution at steady state in Sprague-Dawley rat at 1 mg/kg, iv; format: ADME, organism-based; conditions: in vivo, read-out: Vdss
# [9] = AUC (0 to 24 hrs) in Beagle dog at 300 mg/kg, po; format: ADME, organism-based, Canis lupus familiaris; design: time < 24 hr, dose 300 mg/kg, route oral; conditions: in vivo
# [10] = Cmax in Beagle dog at 3 mg/kg, po; format: ADME, organism-based, Canis lupus familiaris; design: dose 3 mg/kg, route oral; conditions: in vivo
# [11] = Cmax in Beagle dog at 100 mg/kg, po; format: ADME, organism-based, Canis lupus familiaris; design: dose 100 mg/kg, route oral; conditions: in vivo
# [12] = Cmax in Beagle dog at 300 mg/kg, po; format: ADME, organism-based, Canis lupus familiaris; design: dose 300 mg/kg, route oral; conditions: in vivo
# [13] = Tmax in Beagle dog at 3 mg/kg, po; format: ADME, organism-based, Canis lupus familiaris; conditions: in vivo
# Outline: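 Fasted dogs dosed orally at 3 mg/kg. […] Bioavailability is derived relative to the 1 mg/kg IV dose.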
# [14] = Half life in Beagle dog at 1 mg/kg, iv; format: ADME, organism-based, Canis lupus familiaris; conditions: in vivo
# [15] = Lipophilicity, log P of the compound; format: physicochemical; conditions: octanol/water
# [16] = Dissociation constant, pKa of the compound; format: physicochemical
# [17] = Metabolic stability in mouse microsomes assessed as compound metabolized after 30 mins; format: ADME, Microsome; conditions: read-out: Drug metabolism
# Outline: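 Compound incubated 30 min with liver microsomes from mouse, rat, dog or human. Percent of compound metabolized recorded, as mean (SEM, n).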
# [18] = Solubility of the compound in DMSO at pH 7.4 by aqueous precipitation assay; format: physicochemical
# Outline: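 DMSO stock diluted into aqueous buffer at pH 7.4 in a precipitation assay. Result reported as the last soluble concentration, upper limit 100 µM.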
# [19] = target: Free fatty acid receptor 1 (Rattus norvegicus) (UniProt Q8K3T4); assay: Agonist activity at GPR40 in Sprague-Dawley rat islets assessed as potentiation of glucose-stimulated insulin secretion at 1 to 10 uM in presence of […] glucose by ELISA
# Sequence of Free fatty acid receptor 1 (Rattus norvegicus) (Q8K3T4 whole entry): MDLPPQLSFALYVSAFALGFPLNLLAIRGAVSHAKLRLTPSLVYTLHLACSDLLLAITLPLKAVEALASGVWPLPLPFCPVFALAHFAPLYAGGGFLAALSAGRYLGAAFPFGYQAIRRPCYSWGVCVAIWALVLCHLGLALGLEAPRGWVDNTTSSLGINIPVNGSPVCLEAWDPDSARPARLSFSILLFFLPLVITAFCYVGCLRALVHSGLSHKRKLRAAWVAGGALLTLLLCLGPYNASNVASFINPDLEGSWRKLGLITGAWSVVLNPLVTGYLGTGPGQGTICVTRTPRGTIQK
# [20] = Solubility of the compound in pH 8.1 buffer; format: physicochemical
# [21] = Drug metabolism in rat hepatocytes assessed as metabolite-A formation; format: ADME, cell-based, Hepatocyte
# [22] = target: T2, Peroxisome proliferator-activated receptor delta (Homo sapiens) (UniProt Q03181); assay: Displacement of [3H]-agonist from human PPARdelta expressed in baculovirus infecetd Sf9 cells system up to 30 uM after 10 hrs in presence of DR2 by scintillation proximity assay; outline: as §1
# T2 sequence (whole entry): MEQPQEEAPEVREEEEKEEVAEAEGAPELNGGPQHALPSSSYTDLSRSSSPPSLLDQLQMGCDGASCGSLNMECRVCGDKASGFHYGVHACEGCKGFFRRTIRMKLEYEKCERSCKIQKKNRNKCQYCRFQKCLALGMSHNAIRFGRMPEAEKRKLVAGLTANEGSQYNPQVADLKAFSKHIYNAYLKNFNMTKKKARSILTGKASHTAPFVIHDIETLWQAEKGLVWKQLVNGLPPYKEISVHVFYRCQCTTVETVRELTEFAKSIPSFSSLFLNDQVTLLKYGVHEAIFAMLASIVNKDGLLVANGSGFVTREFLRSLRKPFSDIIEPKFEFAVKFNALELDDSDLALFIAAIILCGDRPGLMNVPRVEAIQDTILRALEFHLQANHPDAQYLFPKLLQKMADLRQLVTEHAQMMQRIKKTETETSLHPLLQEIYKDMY
# [23] = target: T3, Peroxisome proliferator-activated receptor gamma (Homo sapiens) (UniProt P37231); assay: Displacement of [3H]-agonist from human PPARgamma expressed in baculovirus infecetd Sf9 cells system up to 30 uM after 10 hrs in presence of DR2 by scintillation proximity assay; outline: as §1
# T3 sequence (whole entry): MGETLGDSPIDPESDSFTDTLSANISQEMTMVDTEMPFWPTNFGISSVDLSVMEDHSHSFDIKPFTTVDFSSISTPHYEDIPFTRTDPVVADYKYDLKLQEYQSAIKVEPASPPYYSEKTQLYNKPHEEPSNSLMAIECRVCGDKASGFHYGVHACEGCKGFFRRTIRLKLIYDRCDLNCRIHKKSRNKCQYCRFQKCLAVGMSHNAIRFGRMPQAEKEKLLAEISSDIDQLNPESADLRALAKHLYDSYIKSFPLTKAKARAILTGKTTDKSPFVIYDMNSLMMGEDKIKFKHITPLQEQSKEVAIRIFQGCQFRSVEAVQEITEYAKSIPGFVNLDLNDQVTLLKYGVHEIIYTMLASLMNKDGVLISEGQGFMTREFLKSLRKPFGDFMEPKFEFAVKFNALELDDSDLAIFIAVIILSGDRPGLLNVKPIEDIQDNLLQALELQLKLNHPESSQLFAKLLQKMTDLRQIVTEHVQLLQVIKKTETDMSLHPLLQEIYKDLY
smiles,measurement,setting,value
CC#C[C@@H](CC(=O)O)c1ccc(OCc2ccc3nc(-c4c(C)cccc4C)nn3c2)cc1,EC50,[1],11 nM
same,Activity,3T3-L1,inactive
same,Activity,[2],inactive
same,AUC(0-t) at 24 h,[3],4790 µg·h/mL
same,C0,[4],4.34 µg/mL
same,Cmax,[5],23.7 µg/mL
same,Cmax,[6],281 µg/mL
same,Tmax,[7],6.7 h
same,Vd,[8],0.33 L/kg
same,AUC(0-t) at 24 h,[9],4010 µg·h/mL
same,Cmax,[10],9.9 µg/mL
same,Cmax,[11],260 µg/mL
same,Cmax,[12],277 µg/mL
same,Tmax,[13],0.67 h
same,half-life,[14],6.53 h
same,logP,[15],4.8
same,pKa,[16],4.3
same,metabolised at 0.5 h,[17],7%
same,solubility kinetic,[18],> 100 µM
same,Activity,[19],inactive
same,solubility,[20],173 µg/mL
same,Drug metabolism,[21],Metabolite_Detected
same,Activity,[22],inactive
same,Activity,[23],inactive
